# Screening results (PubChem)
# The entries come from a sample that favours hits as a whole.
# Biofilm kill mix: clotrimazole potentiators killing C. albicans biofilm, primary screen, 4-compound mixtures; C. albicans biofilm persisters + clotrimazole, fluorescence viability; primary screen in compound mixtures of four per well; inhibition, % at 7.6 µM; actives 0.02% (n = 120,000);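 active = inhibition above 30.3% in the primary screen of four-compound pools, then above 30% when the compound was retested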;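 note: compounds exposed to preformed 24 h biofilms for 48 h; 0% = untreated biofilm control and 100% = clotrimazole plus chlorhexidine kill blank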
#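 Probe or stimulus – Clotrimazole 50 µg/mL co-treatment · System – C. albicans biofilms · Schedule – 24 h biofilm formation, then 48 h compound exposure, 37 °C · Evaluation – percent inhibition of biofilm viability · Technique – 2-h Alamar Blue fluorescence, 535/590 nm excitation/emission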
# ROMK primary: ROMK potassium channel modulators, primary screen, cell-based, thallium flux, MLSMR library | ATP-sensitive inward rectifier potassium channel 1 (Homo sapiens), P48048 | Tet-inducible ROMK, thallium flux fluorescence; actives lie on both sides | B-score at 10 µM | actives 2% (n = 130,000) | AID 1918, 2009;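 active = signal ratio slope over the read window, or its plate-corrected B-score, at least 3 SD from the plate mean, either direction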;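 note: B-score of the F/F0 ratio slope over 7 to 12 s after thallium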
# Target sequence (P48048 whole entry, looked up): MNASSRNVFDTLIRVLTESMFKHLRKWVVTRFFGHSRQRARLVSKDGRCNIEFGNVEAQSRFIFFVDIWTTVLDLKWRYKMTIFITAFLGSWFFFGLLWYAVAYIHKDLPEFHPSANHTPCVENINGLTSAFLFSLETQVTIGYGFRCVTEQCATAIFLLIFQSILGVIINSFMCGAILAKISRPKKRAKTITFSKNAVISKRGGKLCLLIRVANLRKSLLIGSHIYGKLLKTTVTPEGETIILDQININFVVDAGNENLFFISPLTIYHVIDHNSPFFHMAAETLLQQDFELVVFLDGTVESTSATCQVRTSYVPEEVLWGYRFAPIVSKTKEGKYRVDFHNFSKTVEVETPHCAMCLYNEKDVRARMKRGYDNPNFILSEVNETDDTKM
# Pf gametocyte: late stage P. falciparum gametocyte viability inhibitors, primary screen, ATP luminescence, HTS. inhibition, % at 10.9 µM. P. falciparum stage V gametocytes, 24 h. AID 743093, 2013. actives 0.065% (n = 150,000);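 active = inhibition above the mean plus 3 SD of compounds within the control limits, set per campaign, cut at about 38% in these data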;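 note: 0% = DMSO wells and 100% = medium only without gametocytes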
# Numbers without * were called inactive; nt = no result shown.
SMILES,Biofilm kill mix,ROMK primary,Pf gametocyte
CCc1ccc(/C=C2\Oc3cc(OC(=O)N4CCOCC4)ccc3C2=O)cc1,14,0.11,3
COc1ccc(/C(C)=N/NC(=S)NCCc2ccccc2)cc1,10,-0.64,39*
CC(C)NC(=S)N1CCN(Cc2ccc3c(c2)OCO3)CC1,-2,0.72,-13
Cc1ccc(C)c(N2CCN(C(=O)Cc3ccc(-n4c(=O)[nH]c5ccsc5c4=O)cc3)CC2)c1,6,1.1,39*
CCN(CC)S(=O)(=O)c1ccc(N2CCCCC2)c(C(=O)Nc2ccccc2N2CCOCC2)c1,nt,-3.6*,nt
O=C(CSCc1ccccc1)N1CCN(Cc2ccc3c(c2)OCO3)CC1,7,-2.9*,10
CC(=O)N1CC=C2C(C#N)=C(N)C(C#N)(C#N)C(C)C2C1 (centres undefined),nt,-0.44,21
CC(C)=NNC(=O)C1=NNC(=O)C1,26,-0.23,-10
CCOC(=O)c1c(NS(=O)(=O)c2ccc(Br)cc2)sc2c1CCC2,15,3.1*,nt
COc1cc(/C=C/C(=O)OCC(=O)NC(=O)NC23CC4CC(CC(C4)C2)C3)ccc1OCC#N,3,1.5,nt
O=C(CN1CCN(c2ccc([N+](=O)[O-])cc2)CC1)Nc1nccs1,21,-1.1,3
CC(C)C(=O)NC(=S)Nc1ccccc1C(=O)NC1CCCCC1,16,1,52*
O=C(N/N=C/c1ccc(O)c(O)c1O)/C(=C/c1ccc([N+](=O)[O-])cc1)NC(=O)c1ccccc1,nt,-0.0072,40*
CCN1CCN(C(c2ccc(F)cc2)c2nnnn2Cc2ccc3c(c2)OCO3)CC1 (centres undefined),12,0.26,-9
COc1ccc(-c2cc(C(=O)NCCc3ccc(S(N)(=O)=O)cc3)c3ccccc3n2)cc1,10,0.022,nt
Cc1ccc(S(=O)(=O)NN)c(C)c1N1CCCC1=O,8,nt,-6
COc1ccc(OCc2n(CC(=O)OC3CC(C)CCC3C(C)C)c3ccccc3[n+]2C)cc1 (centres undefined),23,-0.46,11
COc1ccc(Cl)cc1C(=O)CSc1nnnn1C1CCCCC1,nt,nt,43*
Cn1cc(/C=C2\SC(=S)N(NC(=O)c3cccc(Cl)c3)C2=O)c2ccccc21,20,nt,3
O=S(=O)(c1ccc(F)cc1)N1CCCN(c2nccc(C(F)(F)F)n2)CC1,19,0.23,-2
O=C(NCC1CCCO1)c1ccc(NS(=O)(=O)c2cccs2)cc1 (centres undefined),21,nt,9
CC(C)(C)C(=O)NC(=S)NNC(=O)c1ccncc1,21,-0.41,nt
CCc1sc(/C=C(/C#N)C(N)=S)cc1[N+](=O)[O-],-11,-4.4*,nt
Cn1c(=O)c2c(nc(CN3CCN(C(=O)c4ccco4)CC3)n2Cc2ccccc2)n(C)c1=O,nt,0.45,-5
O=C1CC(N2CCN(c3ncccn3)CC2)C(=O)N1CCc1ccccc1 (centres undefined),18,-0.016,-6
SMILES,Biofilm kill mix,ROMK primary,Pf gametocyte
CC(C)n1cc(/C(N)=N/O)c(=O)n(Cc2ccccc2)c1=O,21,nt,5
Cn1c(O)c(N=Nc2ccc(F)cc2)c2ccccc21,13,-1.8,0
O=C(C1=C[C@@H]2[C@H]3C(=O)N(c4cccc(Cl)c4)C(=O)[C@H]3[C@@H](C(=O)c3ccc(Cl)cc3)N2C=C1)c1ccccc1,12,nt,nt
COc1ccc(Cc2[nH]n3c(=O)c(Cl)c(C)nc3c2-c2ccccc2)cc1,15,-1.5,-2
O=C(Cn1nc(CNc2ccc(Cl)cc2)[n+]2c1CCCCC2)c1ccccc1,23,nt,8
CCOC(=O)[C@H]1[C@H]2COc3ccc(OC)cc3[C@@H]2N2C(=O)CN(CCc3c[nH]c4ccccc34)C(=O)[C@@]12C,nt,nt,11
CCCc1cc(=O)[nH]c(SCC(=O)N2CCN(S(=O)(=O)c3ccc4ccccc4c3)CC2)n1,6,nt,64*
CC(C)(C)OC(=O)N1CCC[C@H]1c1nnc(SCc2cccc(Cl)c2)o1,21,nt,8
CCCCC(=O)NC(=S)Nc1ccc(NC(=O)C(C)C)c(OC)c1,18,-1.2,-6
COC(=O)c1cc(NC(=O)c2cccc(Cl)c2)c(=O)oc1/C=C/Nc1cc(C)cc(C)c1,9,-5.8*,nt
C=C1CN(CC(=O)OC)S(=O)(=O)c2ccccc21,7,nt,3
COc1cc(NC(=O)C2CC(c3ccccc3Cl)=NO2)cc(OC)c1OC (centres undefined),nt,nt,-18
Cc1ccc(N2C(=S)SC3CS(=O)(=O)CC32)cc1 (centres undefined),10,0.52,38*
CCC(C)N1C(=O)/C(=C/c2c(NCCCOC(C)C)nc3c(C)cccn3c2=O)SC1=S (centres undefined),nt,nt,-15
